pKi: −log10 of the molar value.
Key:
[1] = target: Histamine H3 receptor (Rattus norvegicus, UniProt Q9QYN8); assay: (§1) In vitro antagonist potency at Histamine H3 receptor measured as K+-evoked [3H]histamine release from synaptosomes of rat cerebral cortex.; type: functional, subcellular, Brain
Outline: (§2)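 Rat cerebral cortex synaptosomes; [³H]histamine release evoked by K⁺ depolarization; antagonist activity measured at least in triplicate, per Garbarg et al.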

[2] = target: Histamine H3 receptor (Rattus norvegicus) (UniProt Q9QYN8); assay: as §1; type: functional, subcellular; conditions: Brain; outline: as §2
Chain of Histamine H3 receptor (Rattus norvegicus) (Q9QYN8 whole entry): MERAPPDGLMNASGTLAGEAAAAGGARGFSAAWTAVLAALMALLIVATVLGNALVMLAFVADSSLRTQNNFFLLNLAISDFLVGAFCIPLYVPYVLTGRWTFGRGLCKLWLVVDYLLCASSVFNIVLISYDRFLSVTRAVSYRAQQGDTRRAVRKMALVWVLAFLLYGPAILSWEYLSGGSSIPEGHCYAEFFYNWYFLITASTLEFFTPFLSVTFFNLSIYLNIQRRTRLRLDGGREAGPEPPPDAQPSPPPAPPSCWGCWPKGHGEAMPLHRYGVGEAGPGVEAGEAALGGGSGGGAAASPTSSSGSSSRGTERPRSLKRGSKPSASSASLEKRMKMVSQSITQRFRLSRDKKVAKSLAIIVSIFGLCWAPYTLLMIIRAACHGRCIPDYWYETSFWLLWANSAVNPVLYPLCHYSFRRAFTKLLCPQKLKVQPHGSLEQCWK

[3] = target: Histamine H1 receptor (Cavia porcellus) (UniProt P31389); assay: Compound was tested in vitro for its Histamine H1 receptor activity on guinea pig ileum.; type: functional, tissue-based
Chain of Histamine H1 receptor (Cavia porcellus) (P31389 whole entry): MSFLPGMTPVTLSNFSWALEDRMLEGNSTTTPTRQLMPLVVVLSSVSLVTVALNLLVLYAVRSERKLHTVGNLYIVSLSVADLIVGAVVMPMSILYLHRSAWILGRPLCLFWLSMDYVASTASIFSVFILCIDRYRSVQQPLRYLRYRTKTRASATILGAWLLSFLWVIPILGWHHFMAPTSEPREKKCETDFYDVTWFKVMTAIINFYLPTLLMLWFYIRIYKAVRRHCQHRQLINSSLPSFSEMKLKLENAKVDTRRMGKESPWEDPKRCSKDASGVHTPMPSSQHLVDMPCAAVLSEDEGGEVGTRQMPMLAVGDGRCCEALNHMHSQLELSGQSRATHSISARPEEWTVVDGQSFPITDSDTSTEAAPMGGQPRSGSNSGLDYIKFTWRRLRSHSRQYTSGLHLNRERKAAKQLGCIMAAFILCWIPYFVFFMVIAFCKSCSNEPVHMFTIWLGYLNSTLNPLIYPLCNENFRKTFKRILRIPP

[4] = target: Histamine H3 receptor (Mus musculus) (UniProt P58406); assay: In vivo antagonist activity at Histamine H3 receptor was screened by measuring the effect on brain histamine turnover after oral application to mice.; type: functional, organism-based
Chain of Histamine H3 receptor (Mus musculus) (P58406 whole entry): as the sequence (Q9QYN8 whole entry) above, with T15A, A286T, A290G, R387H, I389V counted along it
Outline: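 Swiss mice dosed orally; in vivo H3 antagonist activity tested at least in triplicate, per Garbarg et al.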

[5] = target: Histamine H2 receptor (Cavia porcellus) (UniProt P47747); assay: Compound was tested in vitro for its Histamine H2 receptor activity on guinea pig atrium.; type: functional, tissue-based; conditions: Cardiac atrium
Chain of Histamine H2 receptor (Cavia porcellus) (P47747 whole entry): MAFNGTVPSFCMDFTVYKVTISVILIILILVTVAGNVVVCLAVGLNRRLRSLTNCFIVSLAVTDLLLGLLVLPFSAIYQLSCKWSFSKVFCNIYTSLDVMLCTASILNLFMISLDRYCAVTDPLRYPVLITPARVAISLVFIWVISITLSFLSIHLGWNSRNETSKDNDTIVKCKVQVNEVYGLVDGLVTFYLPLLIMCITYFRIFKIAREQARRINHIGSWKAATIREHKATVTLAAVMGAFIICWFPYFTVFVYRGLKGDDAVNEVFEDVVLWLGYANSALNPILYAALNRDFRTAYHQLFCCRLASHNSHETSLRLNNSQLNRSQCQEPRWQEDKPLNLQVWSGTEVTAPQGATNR

[6] = target: Histamine H1 receptor (Cavia porcellus) (UniProt P31389); assay: Compound was tested in vitro for its Histamine H1 receptor activity on guinea pig ileum; type: functional, tissue-based

Chain of Histamine H3 receptor (Q9QYN8 whole entry): as the sequence (Q9QYN8 whole entry) above

Compound	pKi [1]	-Log K [2]	-Log K [3]	ED50 [4] [mg/kg]	-Log K [5]	-Log K [6]
C#Cc1ccc(OCCCc2cnc[nH]2)cc1	8.64					
CC(C)(C)C#Cc1ccc(OCCCc2cnc[nH]2)cc1	6.91					
CCCC#Cc1ccc(OCCCc2c[nH]cn2)cc1		6.9	< 5.9	2.2	< 4.7	
C[Si](C)(C)C#Cc1ccc(OCCCc2c[nH]cn2)cc1	7.44	7.4		1.1	< 4.6	< 5
C#Cc1ccc(OCCCc2c[nH]cn2)cc1		8.6		0.12	< 4.8	< 5.5
CC#Cc1ccc(OCCCc2c[nH]cn2)cc1	8.12	8.1	< 5	1.3	< 4.7	
CCCC#Cc1ccc(OCCCc2cnc[nH]2)cc1	6.85					
CC(C)(C)C#Cc1ccc(OCCCc2c[nH]cn2)cc1		6.9	< 5.6	2.2	< 4.6	
